From ChEMBL document CHEMBL4130474, “Spirotriazoline oxindoles: A novel chemical scaffold with in vitro anticancer properties” (Eur J Med Chem, 2017)
The source made the active and inactive calls. No cut-off for these calls is given here.

What was measured:
MDA-MB-231 [1] = test: Induction of cell cycle arrest in human MDA-MB-231 cells at antiproliferative IC50 level by propidium iodide staining based flow cytometry; type: functional
[2] = Selectivity index, ratio of IC50 for antiproliferative activity in HEK293T cells to IC50 for antiproliferative activity in human MCF7 cells; type: toxicity, cell-based; conditions: HEK293T cells versus MCF7 cells, read-out: Ratio IC50
How it was run: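 Ratio of HEK 293T IC50 to MCF-7 IC50 from 72 h MTT assays.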

HEK-293T = test: Antiproliferative activity in human HEK293T cells incubated for 72 hrs by MTT assay; type: cell-based
How it was run: (§1)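 Cells grown in RPMI 1640 with 10% FBS, penicillin/streptomycin; seeded at 2 × 10⁵ cells/mL, allowed to adhere 24 h, then exposed 72 h to compounds diluted in medium from DMSO stocks. MTT added after medium change, 3 h, formazan dissolved in DMSO, absorbance at 570 nm. Triplicate wells, at least 3 independent experiments; IC50 by non-linear regression.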

[3] = Selectivity index, ratio of IC50 for antiproliferative activity in HEK293T cells to IC50 for antiproliferative activity in human MDA-MB-231 cells; type: toxicity, cell-based; conditions: HEK293T cells versus MDA-MB-231 cells, read-out: Ratio IC50
How it was run: (§2)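 Ratio of HEK 293T IC50 to MDA-MB-231 IC50 from 72 h MTT assays.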

[4] = Selectivity index, ratio of IC50 for antiproliferative activity in HEK293T cells to IC50 for antiproliferative activity in human p53 (-/-) human HCT116 cells; type: toxicity, cell-based; conditions: HEK293T cells versus p53 (-/-) HCT116 cells, read-out: Ratio IC50
MDA-MB-231 [5] = test: Induction of apoptosis in human MDA-MB-231 cells assessed as increase in caspase3/7 activity at antiproliferative IC50 level incubated for 48 hrs by Caspase-Glo 3/7 Assay; type: functional
[6] = Potency index, ratio of IC50 for antiproliferative activity in human p53 (+/+) human HCT116 cells to IC50 for antiproliferative activity in human MDA-MB-231 cells; type: functional
[7] = […], ratio of IC50 for antiproliferative activity in HEK293T cells to IC50 for antiproliferative activity in human MDA-MB-231 cells; type: toxicity, cell-based; conditions: HEK293T cells versus MDA-MB-231 cells, read-out: Ratio IC50; how it was run: as §2
MCF7 = test: Antiproliferative activity in human MCF7 cells incubated for 72 hrs by MTT assay; type: functional, cell-based; conditions: MCF7, 72 h; how it was run: as §1
[8] = Potency index, ratio of IC50 for antiproliferative activity in human p53 (-/-) human HCT116 cells to IC50 for antiproliferative activity in human MDA-MB-231 cells; type: functional
HCT-116 [9] = test: Antiproliferative activity in p53 (-/-) human HCT116 cells incubated for 72 hrs by MTS assay; type: functional, cell-based; conditions: HCT-116, 72 h
How it was run: (§3)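 HCT116 p53(+/+) or p53(−/−) seeded at 1 × 10⁵ cells/mL, adhered 24 h, then treated 72 h with compounds diluted from DMSO stocks. Viability by MTS (CellTiter96 AQueous) with absorbance at 490 nm. Duplicate wells, three independent experiments; IC50 by non-linear regression.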

HCT-116 [10] = test: Antiproliferative activity in p53 (+/+) human HCT116 cells incubated for 72 hrs by MTS assay; type: functional, cell-based; conditions: HCT-116, 72 h; how it was run: as §3
[11] = Selectivity index, ratio of IC50 for antiproliferative activity in HEK293T cells to IC50 for antiproliferative activity in human p53 (+/+) human HCT116 cells; type: toxicity, cell-based; conditions: HEK293T cells versus p53 (+/+) HCT116 cells, read-out: Ratio IC50
MDA-MB-231 [12] = test: Antiproliferative activity in human MDA-MB-231 cells incubated for 72 hrs by MTT assay; type: functional, cell-based; conditions: MDA-MB-231, 72 h; how it was run: as §1
[13] = Potency index, ratio of IC50 for antiproliferative activity in human MCF7 cells to IC50 for antiproliferative activity in human MDA-MB-231 cells; type: functional
HCT-116 [14] = test: Induction of cell cycle arrest in p53 (+/+) human HCT116 cells assessed as accumulation at G0/G1 phase at antiproliferative IC50 level incubated for 24 hrs by propidium iodide staining based flow cytometry (reference value: 31.87%); type: functional
CCD-18Co [15] = test: Cytotoxicity in human CCD-18Co cells assessed as reduction in cell viability at antiproliferative IC80 (for p53 (+/+) human HCT116 cells) incubated for 72 hrs by MTS assay; type: cell-based
How it was run: (§4)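 CCD-18Co colon fibroblasts grown in DMEM with 10% FBS, penicillin/streptomycin, Glutamax, NEAA. […] Viability by MTS, absorbance at 490 nm. Triplicate wells, at least 2 independent experiments; mean ± SEM.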

[16] = Potency index, ratio of IC50 for antiproliferative activity in human p53 (-/-) human HCT116 cells to IC50 for antiproliferative activity in human p53 (+/+) human HCT116; type: functional
HCT-116 [17] = test: Induction of cell cycle arrest in p53 (+/+) human HCT116 cells assessed as accumulation at G0/G1 phase at antiproliferative IC50 level incubated for 48 hrs by propidium iodide staining based flow cytometry (reference value: 50.48%); type: functional
HCT-116 [18] = test: Induction of cell cycle arrest in p53 (+/+) human HCT116 cells assessed as accumulation at S phase at antiproliferative IC50 level incubated for 48 hrs by propidium iodide staining based flow cytometry (reference value: 22.67%); type: functional
[19] = target: Tumour suppressor p53/oncoprotein Mdm2 (Homo sapiens) (UniProt P04637+Q00987); test: Inhibition of p53/MDM2 interaction (unknown origin) transfected in p53 (-/-) human HCT116 cells at 10 uM incubated for 4 hrs by Venus-based bimolecular fluorescence complementation assay
How it was run: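 HCT116 p53(−/−) co-transfected with V1-p53/MDM2-V2 BiFC plasmids using Lipofectamine 2000. Medium replaced 4–6 h after transfection, then compound (final 5 and 10 µM), nutlin-3a, or matched DMSO added; transfection period 24 h. Venus fluorescence read by flow cytometry and normalized to DMSO (100%). Three experiments.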

HCT-116 [20] = test: Reduction in MDM2 protein expression in p53 (+/+) human HCT116 cells at antiproliferative IC50 level incubated for 72 hrs by Western blot; type: functional, cell-based
How it was run: (§5)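 Lysed in NP-40 buffer, protein measured by Bradford, separated by 8%/14% SDS-PAGE, blotted to nitrocellulose. Probed overnight at 4 °C with anti-p53 (Pab-240) and anti-MDM2 (SMP-14), then HRP secondary with chemiluminescence. Ponceau S loading control, densitometry; two experiments.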

HCT-116 [21] = test: Induction of apoptosis in p53 (+/+) human HCT116 cells at 2 times antiproliferative IC50 level incubated for 72 hrs by Annexin-V and 7-AAD staining based flow cytometry; type: functional, cell-based
How it was run: (§6)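 Cells detached with Accutase and stained with Annexin V/7-AAD (Guava Nexin), 20 min at room temperature in the dark. Flow cytometry, ≥5000 events per sample; three independent experiments.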

HCT-116 [22] = test: Induction of apoptosis in p53 (+/+) human HCT116 cells assessed as increase in early apoptotic cells level at antiproliferative IC50 level incubated for 72 hrs by Annexin-V and 7-AAD staining based flow cytometry; type: functional; how it was run: as §6
HCT-116 [23] = test: Increase in p53 protein expression in p53 (+/+) human HCT116 cells at antiproliferative IC50 level incubated for 72 hrs by Western blot; type: functional, cell-based; how it was run: as §5
CCD-18Co [24] = test: Cytotoxicity in human CCD-18Co cells assessed as reduction in cell viability at antiproliferative IC50 (for p53 (+/+) human HCT116 cells) incubated for 72 hrs by MTS assay; type: cell-based; how it was run: as §4
HCT-116 [25] = test: Induction of cell cycle arrest in p53 (+/+) human HCT116 cells assessed as accumulation at S phase at antiproliferative IC50 level incubated for 24 hrs by propidium iodide staining based flow cytometry (reference value: 38.3%); type: functional
HCT-116 [26] = test: Induction of cell cycle arrest in p53 (+/+) human HCT116 cells assessed as accumulation at G2/M phase at antiproliferative IC50 level incubated for 24 hrs by propidium iodide staining based flow cytometry (reference value: 25.85%); type: functional
HCT-116 [27] = test: Induction of cell cycle arrest in p53 (+/+) human HCT116 cells assessed as accumulation at G2/M phase at antiproliferative IC50 level incubated for 48 hrs by propidium iodide staining based flow cytometry (reference value: 26.85%); type: functional

Tumour suppressor p53/oncoprotein Mdm2 (Homo sapiens), sequence (P04637 whole entry, looked up): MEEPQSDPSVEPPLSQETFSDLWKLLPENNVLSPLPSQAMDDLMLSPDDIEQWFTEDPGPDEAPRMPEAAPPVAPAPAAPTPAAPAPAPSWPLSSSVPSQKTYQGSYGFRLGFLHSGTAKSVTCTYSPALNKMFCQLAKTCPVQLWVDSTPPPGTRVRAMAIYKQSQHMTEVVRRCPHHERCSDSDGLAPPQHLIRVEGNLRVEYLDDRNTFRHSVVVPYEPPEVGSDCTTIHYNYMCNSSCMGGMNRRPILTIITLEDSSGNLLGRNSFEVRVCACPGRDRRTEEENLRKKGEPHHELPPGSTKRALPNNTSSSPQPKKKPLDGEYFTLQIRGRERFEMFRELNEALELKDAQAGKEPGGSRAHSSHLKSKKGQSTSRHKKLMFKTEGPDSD
Tumour suppressor p53/oncoprotein Mdm2 (Homo sapiens), sequence (Q00987 whole entry, looked up): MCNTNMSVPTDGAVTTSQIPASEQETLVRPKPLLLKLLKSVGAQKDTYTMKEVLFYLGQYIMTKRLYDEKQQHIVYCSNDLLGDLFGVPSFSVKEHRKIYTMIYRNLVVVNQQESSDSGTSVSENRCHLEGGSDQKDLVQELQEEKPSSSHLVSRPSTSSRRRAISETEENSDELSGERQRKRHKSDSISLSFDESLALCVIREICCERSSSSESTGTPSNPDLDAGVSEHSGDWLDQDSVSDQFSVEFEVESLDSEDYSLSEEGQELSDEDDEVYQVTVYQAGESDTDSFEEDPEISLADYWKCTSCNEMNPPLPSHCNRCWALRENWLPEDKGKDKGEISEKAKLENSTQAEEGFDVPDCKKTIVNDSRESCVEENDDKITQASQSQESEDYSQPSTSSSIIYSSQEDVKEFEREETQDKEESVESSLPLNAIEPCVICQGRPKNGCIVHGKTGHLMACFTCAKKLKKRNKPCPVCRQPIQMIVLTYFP

With O=C1Nc2ccc(Br)cc2C12N(c1ccccc1)N=C(c1ccccc1)N2c1ccccc1 (centres undefined) the Activity (MDA-MB-231 [1]) was “inactive”, the selectivity ratio [2] was 2.4 to 2.5 and the IC50 (HEK-293T) was 56.3 µM. For the same molecule, the selectivity ratio [3] was at least 2.4, the selectivity ratio [4] was 2.5 and the “fold change (FC)” value (MDA-MB-231 [5]) was 2.5. The “Ratio IC50” value [6] was “>=2.4”, the selectivity ratio [7] was at least 2.5 and the IC50 (MCF7) was 23 µM. The “Ratio IC50” value [8] was “>=2.4”, the IC50 (HCT-116 [9]) was 22.5 µM and the IC50 (HCT-116 [10]) was 22.2 µM. The selectivity ratio [11] was 2.5, the IC50 (MDA-MB-231 [12]) was 6.7 µM and the “Ratio IC50” value [13] was “>=2.4”.
Work on O=C1Nc2ccc(Br)cc2C12N(c1ccccc1Cl)N=C(c1cccc(Cl)c1)N2c1cccc(Cl)c1 (centres undefined) yielded an Activity (HCT-116 [14]) of 34.54%, an Activity (CCD-18Co [15]) of 40% and a selectivity ratio [2] of 2.3. For the same molecule, the IC50 (HEK-293T) was 21.4 µM, the “Ratio IC50” value [16] was 1.3 and the selectivity ratio [4] was under 2. For the same molecule, the Activity (HCT-116 [17]) was 65.49%, the Activity (HCT-116 [18]) was 33.41% and the inhibition [19] was “Active”. The Activity (HCT-116 [20]) was “Active”, the IC50 (MCF7) was 9.5 µM and the IC50 (HCT-116 [9]) was 17.7 µM. For the same molecule, the IC50 (HCT-116 [10]) was 13.9 µM, the Activity (HCT-116 [21]) was “Dose-dependent effect” and the selectivity ratio [11] was 1.5. The IC50 (MDA-MB-231 [12]) was 7.6 µM, the “fold change (FC)” value (HCT-116 [22]) was 2.8 and the Activity (HCT-116 [23]) was “Active”. The Activity (CCD-18Co [24]) was “Non-Toxic” and the Activity (HCT-116 [25]) was 42.61%.
O=C1Nc2ccc(Cl)cc2C12N(c1ccccc1)N=C(c1ccccc1)N2c1cccc(Cl)c1 (centres undefined) gave an Activity (HCT-116 [14]) of 50.11%, an Activity (CCD-18Co [15]) of 40% and a selectivity ratio [2] of 2.5 to 10.2. The IC50 (HEK-293T) was over 100 µM, the selectivity ratio [4] was 2.5 to 5.6 and the Activity (HCT-116 [17]) was 58%. The Activity (HCT-116 [18]) was 31.34%, the selectivity ratio [7] was at least 2.5 and the IC50 (MCF7) was 9.8 µM. For the same molecule, the IC50 (HCT-116 [9]) was 17.9 µM, the IC50 (HCT-116 [10]) was 16.3 µM and the Activity (HCT-116 [21]) was “Dose-dependent effect”. For the same molecule, the selectivity ratio [11] was 2.5 to 5.6, the IC50 (MDA-MB-231 [12]) was 8.9 µM and the “fold change (FC)” value (HCT-116 [22]) was 3.1. For the same molecule, the Activity (CCD-18Co [24]) was “Non-Toxic”, the Activity (HCT-116 [26]) was 13.87% and the Activity (HCT-116 [27]) was 13.65%. The Activity (HCT-116 [25]) was 36.42%.
